# Data taken from ChEMBL document CHEMBL3877241 (J Med Chem, 2016).
# Activity calls are given as the source filed them. The calls are words filed in the database; no cut-off is given here.
# Key:
# [1] = Antiproliferative activity against human KMS-12-BM cells after 48 hrs by CellTiter-Glo assay; format: functional, cell-based
# [2] = molecular target: T1, Tyrosine-protein kinase JAK2 (Homo sapiens, UniProt O60674); experiment: Inhibition of JAK2 in IL-6-stimulated human KMS-12-BM cells assessed as suppression of STAT3 phosphorylation at TY705 residue at 2 uM pretreated for 3 hrs followed by IL-6 stimulation by immunoblot method
# T1 sequence (O60674 whole entry): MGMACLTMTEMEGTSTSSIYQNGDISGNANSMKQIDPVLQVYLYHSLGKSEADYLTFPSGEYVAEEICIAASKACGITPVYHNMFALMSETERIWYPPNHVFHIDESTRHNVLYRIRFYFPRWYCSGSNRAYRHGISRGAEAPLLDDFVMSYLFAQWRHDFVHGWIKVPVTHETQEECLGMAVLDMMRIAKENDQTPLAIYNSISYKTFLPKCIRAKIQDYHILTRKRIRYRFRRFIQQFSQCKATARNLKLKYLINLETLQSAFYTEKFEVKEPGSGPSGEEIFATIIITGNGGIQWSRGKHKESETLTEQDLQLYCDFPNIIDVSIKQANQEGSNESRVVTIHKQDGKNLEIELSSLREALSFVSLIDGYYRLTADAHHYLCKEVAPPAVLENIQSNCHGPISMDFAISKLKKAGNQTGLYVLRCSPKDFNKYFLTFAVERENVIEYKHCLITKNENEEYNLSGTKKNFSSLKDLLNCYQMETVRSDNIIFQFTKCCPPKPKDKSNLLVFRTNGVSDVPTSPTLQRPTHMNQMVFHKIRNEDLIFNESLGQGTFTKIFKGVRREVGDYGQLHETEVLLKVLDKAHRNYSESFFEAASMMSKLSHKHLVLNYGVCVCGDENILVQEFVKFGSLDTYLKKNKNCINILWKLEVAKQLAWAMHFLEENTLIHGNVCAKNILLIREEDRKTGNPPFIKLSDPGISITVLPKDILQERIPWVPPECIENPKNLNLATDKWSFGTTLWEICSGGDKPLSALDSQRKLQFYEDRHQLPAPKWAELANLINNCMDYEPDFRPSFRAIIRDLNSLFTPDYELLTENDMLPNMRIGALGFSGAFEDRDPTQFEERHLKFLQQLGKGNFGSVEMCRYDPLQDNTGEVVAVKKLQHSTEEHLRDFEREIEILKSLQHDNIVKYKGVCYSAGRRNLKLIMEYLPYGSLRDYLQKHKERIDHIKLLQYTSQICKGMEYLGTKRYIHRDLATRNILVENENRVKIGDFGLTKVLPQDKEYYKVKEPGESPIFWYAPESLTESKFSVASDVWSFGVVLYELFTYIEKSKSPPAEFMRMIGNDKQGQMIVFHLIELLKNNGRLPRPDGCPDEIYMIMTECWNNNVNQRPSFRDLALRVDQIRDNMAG
# Method in brief: (§1)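 KMS-12-BM or MOLM-14 cells pretreated with compound for 3 h, then stimulated with IL-6 (10 ng/mL) for 15 min. Lysates immunoblotted for p-STAT3 (Y705) and re-probed for total STAT3. Reference JAK2 inhibitor used at 2 μM in KMS-12-BM and 0.1 μM in MOLM-14.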
# [3] = Antiproliferative activity against human MCF7 cells after 72 hrs by MTT assay; format: functional, cell-based; conditions: MCF7, 72 h
# [4] = Antiproliferative activity against human MDA-MB-231 cells after 72 hrs by MTT assay; format: functional, cell-based; conditions: MDA-MB-231, 72 h
# [5] = Antiproliferative activity against human Jurkat cells; format: functional, cell-based
# [6] = Antiproliferative activity against human PC3 cells after 72 hrs by MTT assay; format: functional, cell-based; conditions: PC-3, 72 h
# [7] = Antiproliferative activity against human KG1 cells after 48 hrs by CellTiter-Glo assay; format: functional, cell-based; conditions: KG-1, 48 h
# [8] = Antiproliferative activity against mouse TAMH cells after 24 hrs by CellTiter-Glo assay; format: ADME, cell-based
# [9] = molecular target: T1, Tyrosine-protein kinase JAK2; experiment: Inhibition of JAK2 in IL-6-stimulated human MOLM14 cells assessed as suppression of STAT3 phosphorylation at TY705 residue at 0.1 uM pretreated for 3 hrs followed by IL-6 stimulation by immunoblot method; format: cell-based; conditions: MOLM-14; method in brief: as §1
# [10] = Antiproliferative activity against human MCF7 cells after 48 hrs by CellTiter-Glo assay; format: functional, cell-based; conditions: MCF7, 48 h
# [11] = Antiproliferative activity against human HCT116 cells after 48 hrs by CellTiter-Glo assay; format: functional, cell-based; conditions: HCT-116, 48 h
# [12] = Antiproliferative activity against human PC3 cells after 48 hrs by CellTiter-Glo assay; format: functional, cell-based; conditions: PC-3, 48 h
# [13] = Antiproliferative activity against human KHYG cells after 48 hrs by CellTiter-Glo assay; format: functional, cell-based
# [14] = Antiproliferative activity against human HL60 cells; format: functional, cell-based; conditions: HL-60
# [15] = Antiproliferative activity against HEL 92.1.7 cells harboring JAK2 V617F mutant after 48 hrs by CellTiter-Glo assay; format: functional, cell-based; conditions: Homo sapiens, HEL 92.1.7, 48 h
# [16] = Antiproliferative activity against human OPM2 cells after 48 hrs by CellTiter-Glo assay; format: functional, cell-based; conditions: OPM-2, 48 h
# Method in brief: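 OPM2 grown in RPMI 1640 with 10% FBS and penicillin/streptomycin at 37 °C, 5% CO2. Treated at 25,000 cells/well in triplicate for 48 h. Viability read by CellTiter-Glo luminescence. IC50 taken from a sigmoidal fit of % viability vs log concentration.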
# cells = format: functional, cell-based; conditions: Homo sapiens, HEL 92.1.7, 36 h
# [17] = Antiproliferative activity against human Jurkat cells after 48 hrs by CellTiter-Glo assay; format: functional, cell-based
# [18] = Antiproliferative activity against human HCT116 cells after 72 hrs by MTT assay; format: functional, cell-based; conditions: HCT-116, 72 h
# Method in brief: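 MTT viability after 72 h exposure. Cells seeded at 2500/well and left 24 h before compound addition; DMSO at 0.5% v/v final. MTT added in FBS-free medium for 3 h at 37 °C, formazan dissolved in DMSO, absorbance read at 570 nm. IC50 from a sigmoidal fit of % viability vs log concentration; triplicates on separate occasions using two different stock solutions.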
# [19] = system: Tyrosine-protein kinase JAK2 (Homo sapiens), O60674 [V617F]; experiment: Induction of JAK2 V617F mutant phosphorylation at Y1007/8 residues in HEL 92.1.7 cells after 1 hr by immunoblot method; format: cell-based
# Chain of Tyrosine-protein kinase JAK2 (Homo sapiens), O60674 [V617F] (O60674 whole entry V617F): as the sequence (O60674 whole entry) above, with V617F counted along it
# Method in brief: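 HEL92.1.7 cells seeded at 5x10^5/mL and treated 1 h at 0, 0.1, 0.5 and 1 μM. Lysed in RIPA with phosphatase/protease inhibitors, run on 10% SDS-PAGE and blotted to PVDF. Probed for acetyl-tubulin, acetyl-H3 (Lys9/Lys14), p-JAK2 (Y1007/1008) and p-STAT5 (Tyr694); membranes re-probed for tubulin, H3, JAK2 and STAT5. Quantified by densitometry.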
# [20] = Antiproliferative activity against human NKYS cells after 48 hrs by CellTiter-Glo assay; format: functional, cell-based
# [21] = Antiproliferative activity against human MOLM14 cells harboring FLT3-ITD mutant after 48 hrs by CellTiter-Glo assay; format: functional, cell-based; conditions: MOLM-14, 48 h
# MOLM-14 [22] = experiment: Induction of apoptosis in human MOLM14 cells assessed as live cells at 1 uM after 48 hrs by Annexin-V FITC/propidium iodide staining based flow cytometry (reference value: 94 to 94.1%); format: functional
# Method in brief: (§2)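 MOLM-14 cells treated 48 h at the stated concentrations; doxorubicin as positive control. Stained with Annexin V-FITC and propidium iodide and analysed by flow cytometry (at least 10,000 events). Gated quadrants: Annexin V−/PI− viable, Annexin V+/PI− early apoptotic, Annexin V+/PI+ late apoptotic.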
# MOLM-14 [23] = experiment: Induction of apoptosis in human MOLM14 cells assessed as late apoptotic cells at 1 uM after 48 hrs by Annexin-V FITC/propidium iodide staining based flow cytometry (reference value: 2.1 to 2.2%); format: functional; method in brief: as §2
# MOLM-14 [24] = experiment: Induction of apoptosis in human MOLM14 cells assessed as early apoptotic cells at 1 uM after 48 hrs by Annexin-V FITC/propidium iodide staining based flow cytometry (reference value: 3.6 to 3.7%); format: functional; method in brief: as §2
# MOLM-14 [25] = experiment: Induction of apoptosis in human MOLM14 cells assessed as necrotic cells at 1 uM after 48 hrs by Annexin-V FITC/propidium iodide staining based flow cytometry (reference value: 0.1%); format: functional; method in brief: as §2
structure (smiles),measurement,setting,value
C1=N/C2=N/c3ccc(OCCN4CCCC4)c(c3)COC/C=C/COCc3cccc(c3)C(=C1)N2 [PACRITINIB],IC50,[1],750 nM
same,inhibition,[2],Active
same,IC50,[3],290 nM
same,IC50,[4],2430 nM
same,IC50,[5],1090 nM
same,IC50,[6],2410 nM
same,IC50,[7],1480 nM
same,IC50,[8],3680 nM
same,inhibition,[9],Active
same,IC50,[10],850 nM
same,IC50,[11],1690 nM
same,IC50,[12],770 nM
same,IC50,[13],1240 nM
same,IC50,[14],1780 nM
same,IC50,[15],1730 nM
same,IC50,[16],1210 nM
same,IC50,cells,1170 nM
same,IC50,[17],839 nM
same,IC50,[18],880 nM
same,Activity,[19],Active
same,IC50,[20],1600 nM
same,IC50,[21],79 nM
COc1cccc2c1C(=O)c1c(O)c3c(c(O)c1C2=O)C[C@@](O)(C(=O)CO)C[C@@H]3O[C@H]1C[C@H](N)[C@H](O)[C@H](C)O1 [DOXORUBICIN],Activity,MOLM-14 [22],0.8%
same,Activity,MOLM-14 [23],59.9%
same,Activity,MOLM-14 [24],38.8%
same,Activity,MOLM-14 [25],0.4%
